Screens: PubChem, Johns Hopkins Ion Channel Center
In the library only some 3.5% were active in any assay of this set; here they are far more common.
MrgX1 ag: agonists of human MrgX1 receptor; 310,000 tested, 0.44% active; Q96LB2; AID 588627; MrgX1-HEK293 cells, Fluo-4 calcium fluorescence, agonist mode; stronger effect = higher value; B-score at 10 µM;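 active means calcium response B-score plate-corrected fluorescence ratio at least 3 library SD, with starting fluorescence B-score inside 5 SD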
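Test system: HEK293 cells stably expressing human MrgX1 receptor; amount: 15,000 cells per well; doses: compound delivered in addition one of three; times: overnight plating before 1 h dye loading; detection: Fluo-4 NW calcium-flux fluorescence, kinetic read; read-out basis: B-scored fluorescence response ratio; controls: positive and negative controls per plate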
MrgX1 antagonist: human MrgX1 receptor antagonism, primary screen; Q96LB2; MRGX1-HEK293 calcium flux, Fluo-4, BAM8-22 antagonism; stronger effect = lower value; B-score at 10 µM; 310,000 tested, 1.3% active; AID 588676;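 active means calcium-response B-score plate-corrected more than 3 library SD below zero, starting fluorescence within 5 deviations, no agonist response on first addition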;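 further: peak minus trough fluorescence over baseline after final BAM8-22 challenge near maximal dose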
MrgX1 PAM: human MrgX1 positive allosteric modulation, primary screen | AID 588675 | Q96LB2 | 310,000 tested, 0.63% active | MrgX1-HEK293, Fluo-4 calcium flux, FDSS; stronger effect = higher value | B-score at 10 µM;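 active means plate-corrected calcium response at least 3 library SD above typical, normal starting fluorescence, not activating the receptor alone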;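 further: compound read alongside a low EC10 to EC30 dose of BAM8-22 agonist; peak minus trough fluorescence over baseline measured at the second addition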
RGS4 block: human RGS4 inhibition; P49798; HEK293 M3R/RGS4 inducible, Fluo-4 calcium flux; stronger effect = higher value; triggered by carbachol at its EC20; B-score at 10 µM; 310,000 tested, 0.45% active; AID 463165;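 active means B-score, a plate-corrected calcium signal, over three deviations above library mean, with baseline fluorescence within five deviations of library mean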;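 further: RGS4 expression induced by doxycycline in cells with stable M3 receptor; B-score is computed from the integrated fluorescence ratio over baseline after carbachol; higher B-score means a larger calcium signal and so more RGS4 inhibition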
Target sequence (P49798 whole entry, looked up): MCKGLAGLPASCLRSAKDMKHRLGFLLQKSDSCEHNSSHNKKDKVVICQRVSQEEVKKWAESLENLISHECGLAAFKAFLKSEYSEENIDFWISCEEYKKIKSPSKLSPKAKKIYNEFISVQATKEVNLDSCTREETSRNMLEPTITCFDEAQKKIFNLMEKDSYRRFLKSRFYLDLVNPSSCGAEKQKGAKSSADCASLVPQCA
RGS4 pot: potentiators or activators of RGS4 | HEK293 M3R/inducible RGS4, carbachol calcium flux Fluo4; stronger effect = lower value | B-score at 10 µM | 310,000 tested, 0.92% active;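 active means B-score of the integrated calcium signal more than 4 SD below the library mean, with starting fluorescence not abnormally high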;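 further: negative B-score means reduced calcium response which marks RGS4 activation or potentiation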
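Material: M3R-expressing HEK293 line, RGS4 induced by doxycycline | Schedule: Overnight RGS4 induction, 30 min dye load 37 °C, 20 min compound RT | Measured by: Fluo4 fluorescence kinetic imaging of calcium | Read-out: Integrated calcium ratio converted to B score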
MrgX1 allo conf: confirmation of human MrgX1 receptor positive allosteric modulators; shares compounds with MrgX1 PAM; MrgX1-HEK293, Fluo-4 calcium fluorescence, FDSS; activation (ratio percentage), % at 10 µM; 1,200 tested, 13% active; AID 602413;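 active means ratio at least 3 SD above the weak peptide control, stable starting fluorescence, no direct agonism earlier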;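 further: compound followed by low BAM8-22 agonist challenge near EC20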
HEK293 Ca flux: counter-screen for MrgX1 antagonists: effect in parental HEK293 cells | shares compounds with MrgX1 antagonist | Fluo-4 calcium fluorescence, FDSS | fluorescence ratio F(max-min)/F0 at 10 µM | 4,000 tested, 2% active | AID 624111;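 active means duplicate-averaged calcium fluorescence ratio at least three times the standard deviation of buffer wells, a nonspecific response in parental cells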
HEK293 Ca counter: counter-screen for MrgX1 allosteric activators: effect in parental HEK293 cells; shares compounds with MrgX1 antagonist; parental HEK293 calcium flux, Fluo-4 fluorescence ratio; stronger effect = higher value; fluorescence ratio F(max-min)/F0 at 10 µM; 4,000 tested, 0.4% active; AID 624114;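 active means calcium fluorescence ratio, averaged over duplicates, at least 3 SD of the buffer-well ratio, meaning a nonspecific response in receptor-free cells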;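 further: untransfected parental HEK293 lacking MrgX1 used as counterscreen for MrgX1 allosteric activators; fluorescence change taken during the second addition on a kinetic imager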
HEK293 Ca cntr2: activity in parental HEK293 cells lacking MrgX1 receptor. 4,000 tested, 8.7% active. fluorescence ratio F(max-min)/F0 at 10 µM. shares compounds with MrgX1 antagonist. Fluo-4 calcium fluorescence (FDSS); stronger effect = higher value;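 active means calcium fluorescence ratio at least three times the spread of buffer wells, meaning a non-specific response in parental cells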
* = called active by the depositor; i = inactive; . = no result given.

SMILES | MrgX1 ag | MrgX1 antagonist | MrgX1 PAM | RGS4 block | RGS4 pot | MrgX1 allo conf | HEK293 Ca flux | HEK293 Ca counter | HEK293 Ca cntr2
Cc1ccc(-c2cc(-c3n[nH]c(=S)n3C)c3ccccc3n2)cc1 | i | i | 11.1* | i | i | i | i | i | i
COc1cccc(NC(=O)c2ccc3c(O)c(S(=O)(=O)c4ccccc4)c(=O)[nH]c3c2)c1 | i | i | i | i | i | . | . | . | .
CS(=O)(=O)N(CC(=O)N1CCCCCC1)c1cccc(F)c1 | i | i | i | i | i | . | . | . | .
CC(C)c1ccc(CN2CC(C(=O)Nc3ccccc3)CC2=O)cc1 (configuration not stated) | i | i | i | i | i | . | . | . | .
O=C(CCl)N(CCc1ccccc1)CCc1ccccc1 | i | i | 7.74* | i | i | i | i | i | i
CCOCCCNC(=O)CCn1nc(-c2ccc(Cl)cc2)ccc1=O | i | i | i | i | i | . | . | . | .
Cc1nn(-c2ccccc2)c(N)c1Sc1cccc([N+](=O)[O-])c1 | i | i | i | i | i | . | . | . | .
CC1CCC(C(C)C)C(OC(=O)COC(=O)c2ccc(N)cc2)C1 (configuration not stated) | i | i | i | i | i | . | . | . | .
COc1cccc(CNC(=O)C2CCC(CNc3c(N4CCC(C)CC4)c(=O)c3=O)CC2)c1 (configuration not stated) | i | i | i | i | i | . | . | . | .
COc1cccc(C(=O)NCC2(c3ccccc3)CCCC2)c1 | i | i | i | i | i | . | . | . | .
Cn1c(=O)n(C)c2cc(C(N)=O)ccc21 | i | i | 14.7* | i | i | i | i | i | i
S=c1nc(-c2csc3c2CCCC3)[nH][nH]1 | i | i | i | i | i | . | . | . | .
CSc1nc2c(c(=O)[nH]c(=O)n2C)n1Cc1ccccc1Cl | i | i | i | i | i | . | . | . | .
O=C(Cn1c(NCCO)nc2ccccc21)c1ccccc1 | i | i | 7.26* | i | i | i | i | i | i
Cc1sc(NC(=O)c2ccccc2F)c(CN2CCCCC2)c1C | i | i | 9.35* | i | i | i | i | i | i
CN(Cc1ccccc1)C(NC(=O)c1ccco1)C(Cl)(Cl)Cl (configuration not stated) | i | i | 6.62* | i | i | i | i | i | i
CC(C)c1ccc2c(c1)[C@H]1OCC[C@H]1[C@@H](c1cccs1)N2 | i | i | 8.33* | i | i | 3.3%* | i | i | i
CC1(C)CC(=O)c2sc(NS(=O)(=O)c3ccc(Br)cc3)nc2C1 | i | i | 13.4* | i | i | i | i | i | i
CC1=NN(c2ccccc2)C(=O)/C1=C/c1cccc(C)c1 | i | i | i | i | i | . | . | . | .
c1ccc2nc(-c3nccs3)ccc2c1 | i | i | 6.5* | i | i | i | i | i | i
O=C(c1cccc(Oc2ccccc2)c1)N1CCN(c2ccccn2)CC1 | i | i | i | i | i | . | . | . | .
